Consider two molecules from ChEMBL document CHEMBL4190282, “The Conjugated Double Bond of Coniferyl Aldehyde Is Essential for Heat Shock Factor 1 Mediated Cytotoprotection” (J Nat Prod, 2017).

In data set [1] the test system is L132. The experiment in a line: Cytoprotective activity against paclitaxel-induced caspase3 cleavage in human L-132 cells at 3 uM pretreated for 1 hr followed by paclitaxel addition measured after 24 hrs by immunoblotting analysis. It is filed as functional, cell-based. The procedure, abridged: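 Human embryonic lung L132 cells in RPMI with 10% FBS. 1 h pretreatment at 3 μM, then 0.5 μM paclitaxel or 20 μM cisplatin for 24 h, or 10 Gy 137Cs γ-rays (3.81 Gy/min) for 48 h. Cleaved PARP and caspase-3 immunoblotted (ECL); bands normalized to loading control, fold-change vs negative control, ≥3 independent experiments.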
(In general: Immunoblotting shows a protein as a band on a membrane.)

The target of data set [2] is T1, Heat shock factor protein 1 (Homo sapiens) (UniProt Q00613).
T1 sequence (whole entry): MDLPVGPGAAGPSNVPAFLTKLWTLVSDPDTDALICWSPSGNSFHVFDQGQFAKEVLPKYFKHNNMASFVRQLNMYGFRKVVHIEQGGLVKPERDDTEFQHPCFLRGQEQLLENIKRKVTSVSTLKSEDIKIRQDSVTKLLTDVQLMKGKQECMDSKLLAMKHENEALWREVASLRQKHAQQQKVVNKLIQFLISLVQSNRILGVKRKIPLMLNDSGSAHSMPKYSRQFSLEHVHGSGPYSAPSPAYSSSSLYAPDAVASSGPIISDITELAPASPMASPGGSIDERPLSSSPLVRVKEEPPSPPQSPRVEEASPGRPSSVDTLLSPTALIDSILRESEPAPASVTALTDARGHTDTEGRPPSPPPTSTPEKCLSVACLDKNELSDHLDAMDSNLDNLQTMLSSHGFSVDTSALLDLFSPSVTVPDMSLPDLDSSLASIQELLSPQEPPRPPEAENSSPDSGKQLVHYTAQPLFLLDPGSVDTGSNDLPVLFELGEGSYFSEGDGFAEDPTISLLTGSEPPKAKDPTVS
The experiment in a line: Activation of HSF1 in human NCI-H460 cells expressing pGL4-hsp25 construct assessed as upregulation of hsp25 promoter activity at 10 to 30 uM after 12 hrs by luciferase reporter gene assay. The class given is cell-based. The procedure, abridged:
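NCI-H460 cells stably carrying hsp25 or hsp70 promoter–luciferase reporters, seeded, treated after 24 h at 10 or 30 μM and harvested 12 h later. Lysate luciferase normalized to β-galactosidase; mean of three independent experiments, fold-change vs negative control.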
(A reporter such as luciferase makes a cellular process visible.)

The subject of data set [3] is NCI-H460. Description: Upregulation of HSF1 protein level in human NCI-H460 cells at 10 to 30 uM after 12 hrs by Western blot analysis. The class given is functional, cell-based. The procedure, abridged: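 NCI-H460 cells treated 12 h at 10 or 30 μM; HSF1, HSP27 and HSP70 detected by Western blot.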
Data set [4] has as its target T1, Heat shock factor protein 1 (Homo sapiens). Description: Induction of HSF1 phosphorylation at Ser326 residue in human L-132 cells at 3 uM after 12 hrs by immunoblotting analysis. It is filed as cell-based. In outline:
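L132 cells treated at 3 μM for 12 h, or at various doses for 12 h, or at 3 μM over a time course. Lysates resolved by SDS-PAGE, blotted to nitrocellulose, milk-blocked, primary antibodies 18 h at 4 °C, ECL detection. HSP27, HSP70 and Ser326-phospho-HSF1 bands normalized to loading control; ≥3 independent experiments; celastrol 1 μM positive control.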

Data set [5] has as its system MEF. The experiment in a line: Cytoprotective activity against cisplatin-induced PARP cleavage in HSF1 deficient MEF at 3 uM pretreated for 1 hr followed by cisplatin addition measured after 24 hrs by immunoblotting analysis. It is filed as functional, cell-based. The note with it: Mus musculus. The procedure, abridged: (§1)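 HSF1+/+ or HSF1−/− MEFs in DMEM with heat-inactivated 10% FBS, nonessential amino acids, glutamine, HEPES, 37 °C, 5% CO2. 1 h pretreatment at 3 μM, then 0.5 μM paclitaxel or 20 μM cisplatin for 24 h, or 10 Gy 137Cs γ-rays (3.81 Gy/min) for 48 h. Cleaved PARP and caspase-3 immunoblotted; bands normalized to loading control, fold-change vs negative control, ≥3 independent experiments.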

The test system of data set [6] is MEF. Description: Cytoprotective activity against IR-induced PARP cleavage in HSF1 deficient MEF at 3 uM pretreated for 1 hr followed by 10 Gy irradiation measured after 48 hrs by immunoblotting analysis. It is filed as functional, cell-based. The note with it: Mus musculus. In outline: as §1
For data set [7], the system named is Mus musculus. The experiment in a line: Toxicity in ICR mouse at 10 mg/kg, ip measured within 30 days. The note with it: in vivo, 720 h. It is filed as organism-based. The procedure, abridged: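 Normal ICR mice given 10 mg/kg ip (DMSO stock diluted in modified PBS); observed for signs of toxicity over 30 days.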
For data set [8], the system named is Mus musculus. The experiment in a line: Protection against IR-induced lethargy in ICR mouse at 5 to 10 mg/kg, ip administered once before and three times after 7 Gy irradiation measured daily for 30 days. The class given is functional, organism-based. The procedure, abridged:
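Female ICR mice (5–6 weeks, 25–30 g) given 7 Gy whole-body IR; dosed ip at 5 or 10 mg/kg once before and three times after IR, DMSO stock diluted in modified PBS. Survival days and radiation sickness signs checked twice daily; 10 mice per group.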

Data set [9] has as its system Mus musculus. Description: Protection against IR-induced bone marrow damage in ICR mouse at 10 mg/kg, ip administered once before and three times after 4.5 Gy irradiation measured after 9 days by hematoxylin and eosin staining based assay. It is filed as functional, organism-based. The procedure, abridged: (§2)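 Female ICR mice (5–6 weeks) given 4.5 Gy whole-body IR, dosed ip at 10 mg/kg once before and three times after IR; 5 per group, sacrificed day 9. BM cellularity from H&E (hematopoietic cells per 200×200 μm area); peripheral WBC, lymphocytes, neutrophils; Ki67 IHC counted in five fields per femur; relative spleen weight vs control. Means ± SD, Student's t test.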

Data set [10] relates to Mus musculus. The experiment in a line: Protection against IR-induced reduction in circulating neutrophils in ICR mouse at 10 mg/kg, ip administered once before and three times after 4.5 Gy irradiation measured after 9 days. The class given is functional, organism-based. The procedure, abridged:
as §2

Data set [11] deals with Mus musculus. Description: Protection against IR-induced reduction in circulating lymphocytes in ICR mouse at 10 mg/kg, ip administered once before and three times after 4.5 Gy irradiation measured after 9 days. The class given is functional, organism-based. The procedure, abridged:
as §2

Data set [12] deals with L132. The experiment in a line: Cytoprotective activity against paclitaxel-induced cell death in human L-132 cells at 3 uM pretreated for 1 hr followed by paclitaxel addition measured after 24 hrs by FACS analysis. The class given is functional, cell-based. In outline:
(§3)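 L132 cells in RPMI with 10% FBS. 1 h pretreatment at 3 μM, then 0.5 μM paclitaxel or 20 μM cisplatin for 24 h, or 10 Gy γ-rays for 48 h. Cells trypsinized, washed, stained with propidium iodide and analysed by flow cytometry. Means ± SD of ≥3 independent experiments, fold-change vs negative control.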
In general terms: In flow cytometry, cells or beads pass a laser one at a time.

Data set [13] deals with L132. The experiment in a line: Cytoprotective activity against cisplatin-induced cell death in human L-132 cells at 3 uM pretreated for 1 hr followed by cisplatin addition measured after 24 hrs by FACS analysis. It is filed as functional, cell-based. The procedure, abridged:
as §3

Active and inactive are the calls of the source. The calls are words filed in the database; no cut-off is given here.

For the molecule `COc1cc(/C=C/CO)ccc1O` [CONIFERYL ALCOHOL], the result in data set [1], in data set [2], in [3], in [4], in [8] and in data set [9] was Active. The result in [10], in data set [11], in data set [12] and in [13] was Active. Moreover, the result in [5] and in data set [6] was inactive. In data set [7], the Activity entry was “Non-Toxic”.

In the case of `COc1cc(/C=C/C=O)ccc1O` [CONIFERYL ALDEHYDE], the result in data set [1], in data set [2], in [3], in [4], in data set [8] and in data set [9] was Active. Moreover, the outcome in data set [10], in [11], in [12] and in data set [13] was Active. Moreover, the outcome in data set [5] and in data set [6] was inactive. The Activity entry in [7] is “Non-Toxic”.
